Test results published in ChEMBL document CHEMBL1150247, “Structural determinants for affinity enhancement of a dual antagonist peptide entry inhibitor of human immunodeficiency virus type-1” (J Med Chem, 2008).
Blank lines part the entries; values can stand above or below the compound they belong to.

Assays:
[1] = Binding affinity to immobilized HIV1 YU2 gp120 by surface plasmon resonance method; set-up: species or system Human immunodeficiency virus 1
Outline: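 YU2 gp120 (Drosophila S2-expressed, F105-affinity purified) amine-coupled to CM5 chip (~4000 RU); peptides in PBS injected at 15 μL/min, 5 min association, 5 min dissociation. Buffer and anti-IL5Rα 2B6R control-surface responses subtracted; kinetic constants fitted in BIAevaluation.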

[2] = Inhibition of HIV1 YU2 gp120 binding to immobilized CD4 by surface plasmon resonance method; set-up: species or system Human immunodeficiency virus 1
[3] = test system: Human immunodeficiency virus 1; assay: Antiviral activity against HIV1 BaL in CCR5 expressing P4 cells after 2 hrs; format: functional, organism-based; details: Human immunodeficiency virus 1, BaL, P4, 2 h
Outline: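 P4-CCR5 cells (DMEM, 10% FBS, puromycin) seeded 1.2×10^4/well ~18 h ahead; exposed 2 h to HIV-1 BaL plus peptide, washed, cultured 46 more h; infection read by β-galactosidase reporter assay. Infectivity relative to mock-treated infected cells; IC50 from sigmoidal dose-response fit; two independent experiments combined.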

[4] = Cytotoxicity against CCR5 expressing human P4 cells after 2 hrs by MTT assay; format: cell-based; details: p4, 2 h
Outline: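 P4-CCR5 cells seeded 4×10^4/well ~18 h ahead, exposed 2 h to varying peptide concentrations, washed, then viability by MTT; triplicate in two independent assays.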

[5] = Inhibition of HIV1 YU2 gp120 binding to immobilized CD4 binding site specific b6 monoclonal antibody by surface plasmon resonance method; set-up: species or system Human immunodeficiency virus 1
[6] = Inhibition of HIV1 YU2 gp120 binding to immobilized CD4 binding site specific immunoglobulin G b12 monoclonal antibody by surface plasmon resonance method; set-up: species or system Human immunodeficiency virus 1
[7] = Inhibition of HIV1 YU2 gp120 binding to immobilized CD4 binding site specific F105 monoclonal antibody by surface plasmon resonance method; set-up: species or system Human immunodeficiency virus 1
[8] = Inhibition of HIV1 YU2 gp120 binding to immobilized CD4 induced 17b monoclonal antibody by surface plasmon resonance method; set-up: species or system Human immunodeficiency virus 1

- Kd [1]: 2700 nM
Structure (SMILES): CC[C@H](C)[C@H](NC(=O)[C@@H](N)CCCNC(=N)N)C(=O)N[C@@H](CC(N)=O)C(=O)N[C@@H](CC(N)=O)C(=O)N[C@H](C(=O)N1C[C@H](n2cc(-c3ccccc3)nn2)C[C@H]1C(=O)N[C@@H](Cc1c[nH]c2ccccc12)C(=O)N[C@@H](CO)C(=O)N[C@@H](CCC(=O)O)C(=O)N[C@@H](C)C(=O)N[C@@H](CCSC)C(=O)N[C@@H](CCSC)C(=O)O)[C@@H](C)CC

- Kd [1]: 98 nM
Structure (SMILES): CC[C@H](C)[C@H](NC(=O)[C@@H](N)CCCNC(=N)N)C(=O)N[C@@H](CC(N)=O)C(=O)N[C@@H](CC(N)=O)C(=O)N[C@H](C(=O)N1C[C@@H](n2cc(C3=CCCCC3)nn2)C[C@H]1C(=O)N[C@@H](Cc1c[nH]c2ccccc12)C(=O)N[C@@H](CO)C(=O)N[C@@H](CCC(=O)O)C(=O)N[C@@H](C)C(=O)N[C@@H](CCSC)C(=O)N[C@@H](CCSC)C(=O)O)[C@@H](C)CC

- IC50 [2]: 146 nM
- IC50 [3]: 418 nM
- Kd [1]: 9 nM
- IC50 [5]: 235 nM
- IC50 [6]: 191 nM
- IC50 [7]: 137 nM
- IC50 [8]: 177 nM
Structure (SMILES): CCc1ccc(-c2cn([C@H]3C[C@@H](C(=O)N[C@@H](Cc4c[nH]c5ccccc45)C(=O)N[C@@H](CO)C(=O)N[C@@H](CCC(=O)O)C(=O)N[C@@H](C)C(=O)N[C@@H](CCSC)C(=O)N[C@@H](CCSC)C(=O)O)N(C(=O)[C@@H](NC(=O)[C@H](CC(N)=O)NC(=O)[C@H](CC(N)=O)NC(=O)[C@@H](NC(=O)[C@@H](N)CCCNC(=N)N)[C@@H](C)CC)[C@@H](C)CC)C3)nn2)cc1
- Activity [4]: Non-toxic

- Kd [1]: 1930 nM
Structure (SMILES): CC[C@H](C)[C@H](NC(=O)[C@@H](N)CCCNC(=N)N)C(=O)N[C@@H](CC(N)=O)C(=O)N[C@@H](CC(N)=O)C(=O)N[C@H](C(=O)N1C[C@@H](n2cc(-c3ccccc3CO)nn2)C[C@H]1C(=O)N[C@@H](Cc1c[nH]c2ccccc12)C(=O)N[C@@H](CO)C(=O)N[C@@H](CCC(=O)O)C(=O)N[C@@H](C)C(=O)N[C@@H](CCSC)C(=O)N[C@@H](CCSC)C(=O)O)[C@@H](C)CC

- Kd [1]: 128 nM
Structure (SMILES): CC[C@H](C)[C@H](NC(=O)[C@@H](N)CCCNC(=N)N)C(=O)N[C@@H](CC(N)=O)C(=O)N[C@@H](CC(N)=O)C(=O)N[C@H](C(=O)N1C[C@@H](n2cc(-c3ccccc3C)nn2)C[C@H]1C(=O)N[C@@H](Cc1c[nH]c2ccccc12)C(=O)N[C@@H](CO)C(=O)N[C@@H](CCC(=O)O)C(=O)N[C@@H](C)C(=O)N[C@@H](CCSC)C(=O)N[C@@H](CCSC)C(=O)O)[C@@H](C)CC

- Kd [1]: 83 nM
Structure (SMILES): CC[C@H](C)[C@H](NC(=O)[C@@H](N)CCCNC(=N)N)C(=O)N[C@@H](CC(N)=O)C(=O)N[C@@H](CC(N)=O)C(=O)N[C@H](C(=O)N1C[C@@H](n2cc(-c3cccc(C)c3)nn2)C[C@H]1C(=O)N[C@@H](Cc1c[nH]c2ccccc12)C(=O)N[C@@H](CO)C(=O)N[C@@H](CCC(=O)O)C(=O)N[C@@H](C)C(=O)N[C@@H](CCSC)C(=O)N[C@@H](CCSC)C(=O)O)[C@@H](C)CC

- Kd [1]: 115 nM
Structure (SMILES): CC[C@H](C)[C@H](NC(=O)[C@@H](N)CCCNC(=N)N)C(=O)N[C@@H](CC(N)=O)C(=O)N[C@@H](CC(N)=O)C(=O)N[C@H](C(=O)N1C[C@@H](n2cc(CSc3ccccc3)nn2)C[C@H]1C(=O)N[C@@H](Cc1c[nH]c2ccccc12)C(=O)N[C@@H](CO)C(=O)N[C@@H](CCC(=O)O)C(=O)N[C@@H](C)C(=O)N[C@@H](CCSC)C(=O)N[C@@H](CCSC)C(=O)O)[C@@H](C)CC

- Kd [1]: 154 nM
Structure (SMILES): CC[C@H](C)[C@H](NC(=O)[C@@H](N)CCCNC(=N)N)C(=O)N[C@@H](CC(N)=O)C(=O)N[C@@H](CC(N)=O)C(=O)N[C@H](C(=O)N1C[C@@H](n2cc(-c3ccc(OC)cc3)nn2)C[C@H]1C(=O)N[C@@H](Cc1c[nH]c2ccccc12)C(=O)N[C@@H](CO)C(=O)N[C@@H](CCC(=O)O)C(=O)N[C@@H](C)C(=O)N[C@@H](CCSC)C(=O)N[C@@H](CCSC)C(=O)O)[C@@H](C)CC

- Kd [1]: 437 nM
Structure (SMILES): CC[C@H](C)[C@H](NC(=O)[C@@H](N)CCCNC(=N)N)C(=O)N[C@@H](CC(N)=O)C(=O)N[C@@H](CC(N)=O)C(=O)N[C@H](C(=O)N1C[C@@H](n2cc(-c3ccc(N)cc3)nn2)C[C@H]1C(=O)N[C@@H](Cc1c[nH]c2ccccc12)C(=O)N[C@@H](CO)C(=O)N[C@@H](CCC(=O)O)C(=O)N[C@@H](C)C(=O)N[C@@H](CCSC)C(=O)N[C@@H](CCSC)C(=O)O)[C@@H](C)CC

- Kd [1]: 14000 nM
Structure (SMILES): CC[C@H](C)[C@H](NC(=O)[C@@H](N)CCCNC(=N)N)C(=O)N[C@@H](CC(N)=O)C(=O)N[C@@H](CC(N)=O)C(=O)N[C@H](C(=O)N1C[C@@H](n2cc(-c3ccccc3OC)nn2)C[C@H]1C(=O)N[C@@H](Cc1c[nH]c2ccccc12)C(=O)N[C@@H](CO)C(=O)N[C@@H](CCC(=O)O)C(=O)N[C@@H](C)C(=O)N[C@@H](CCSC)C(=O)N[C@@H](CCSC)C(=O)O)[C@@H](C)CC

- IC50 [2]: 99 nM
- IC50 [3]: 610000 nM
- IC50 [5]: 85 nM
- IC50 [6]: 65 nM
- IC50 [7]: 23 nM
- IC50 [8]: 129 nM
Structure (SMILES): CC[C@H](C)[C@H](NC(=O)[C@@H](N)CCCNC(=N)N)C(=O)N[C@@H](CC(N)=O)C(=O)N[C@@H](CC(N)=O)C(=O)N[C@H](C(=O)N1C[C@@H](n2cc(-c3ccc(CCc4ccccc4)cc3)nn2)C[C@H]1C(=O)N[C@@H](Cc1c[nH]c2ccccc12)C(=O)N[C@@H](CO)C(=O)N[C@@H](CCC(=O)O)C(=O)N[C@@H](C)C(=O)N[C@@H](CCSC)C(=O)N[C@@H](CCSC)C(=O)O)[C@@H](C)CC
- Activity [4]: Non-toxic

- Kd [1]: 54 nM
Structure (SMILES): CC[C@H](C)[C@H](NC(=O)[C@@H](N)CCCNC(=N)N)C(=O)N[C@@H](CC(N)=O)C(=O)N[C@@H](CC(N)=O)C(=O)N[C@H](C(=O)N1C[C@@H](n2cc(-c3cccc4ccccc34)nn2)C[C@H]1C(=O)N[C@@H](Cc1c[nH]c2ccccc12)C(=O)N[C@@H](CO)C(=O)N[C@@H](CCC(=O)O)C(=O)N[C@@H](C)C(=O)N[C@@H](CCSC)C(=O)N[C@@H](CCSC)C(=O)O)[C@@H](C)CC

- Kd [1]: 160 nM
Structure (SMILES): CC[C@H](C)[C@H](NC(=O)[C@@H](N)CCCNC(=N)N)C(=O)N[C@@H](CC(N)=O)C(=O)N[C@@H](CC(N)=O)C(=O)N[C@H](C(=O)N1C[C@@H](n2cc(-c3cc(C)c(C)cc3C)nn2)C[C@H]1C(=O)N[C@@H](Cc1c[nH]c2ccccc12)C(=O)N[C@@H](CO)C(=O)N[C@@H](CCC(=O)O)C(=O)N[C@@H](C)C(=O)N[C@@H](CCSC)C(=O)N[C@@H](CCSC)C(=O)O)[C@@H](C)CC

- Kd [1]: 25000 nM
Structure (SMILES): CC[C@H](C)[C@H](NC(=O)[C@@H](N)CCCNC(=N)N)C(=O)N[C@@H](CC(N)=O)C(=O)N[C@@H](CC(N)=O)C(=O)N[C@H](C(=O)N1C[C@@H](n2cc(-c3ccccc3N)nn2)C[C@H]1C(=O)N[C@@H](Cc1c[nH]c2ccccc12)C(=O)N[C@@H](CO)C(=O)N[C@@H](CCC(=O)O)C(=O)N[C@@H](C)C(=O)N[C@@H](CCSC)C(=O)N[C@@H](CCSC)C(=O)O)[C@@H](C)CC

- Kd [1]: 91 nM
Structure (SMILES): CC[C@H](C)[C@H](NC(=O)[C@@H](N)CCCNC(=N)N)C(=O)N[C@@H](CC(N)=O)C(=O)N[C@@H](CC(N)=O)C(=O)N[C@H](C(=O)N1C[C@@H](n2cc(-c3ccc(F)cc3)nn2)C[C@H]1C(=O)N[C@@H](Cc1c[nH]c2ccccc12)C(=O)N[C@@H](CO)C(=O)N[C@@H](CCC(=O)O)C(=O)N[C@@H](C)C(=O)N[C@@H](CCSC)C(=O)N[C@@H](CCSC)C(=O)O)[C@@H](C)CC

- Kd [1]: 388 nM
Structure (SMILES): CC[C@H](C)[C@H](NC(=O)[C@@H](N)CCCNC(=N)N)C(=O)N[C@@H](CC(N)=O)C(=O)N[C@@H](CC(N)=O)C(=O)N[C@H](C(=O)N1C[C@@H](n2cc(Cn3nnc4ccccc43)nn2)C[C@H]1C(=O)N[C@@H](Cc1c[nH]c2ccccc12)C(=O)N[C@@H](CO)C(=O)N[C@@H](CCC(=O)O)C(=O)N[C@@H](C)C(=O)N[C@@H](CCSC)C(=O)N[C@@H](CCSC)C(=O)O)[C@@H](C)CC

- Kd [1]: 38 nM
Structure (SMILES): CC[C@H](C)[C@H](NC(=O)[C@@H](N)CCCNC(=N)N)C(=O)N[C@@H](CC(N)=O)C(=O)N[C@@H](CC(N)=O)C(=O)N[C@H](C(=O)N1C[C@@H](n2cc(-c3ccc(F)c(C)c3)nn2)C[C@H]1C(=O)N[C@@H](Cc1c[nH]c2ccccc12)C(=O)N[C@@H](CO)C(=O)N[C@@H](CCC(=O)O)C(=O)N[C@@H](C)C(=O)N[C@@H](CCSC)C(=O)N[C@@H](CCSC)C(=O)O)[C@@H](C)CC

- Kd [1]: 741 nM
Structure (SMILES): CC[C@H](C)[C@H](NC(=O)[C@@H](N)CCCNC(=N)N)C(=O)N[C@@H](CC(N)=O)C(=O)N[C@@H](CC(N)=O)C(=O)N[C@H](C(=O)N1C[C@@H](n2cc(-c3cc(C)ccc3C)nn2)C[C@H]1C(=O)N[C@@H](Cc1c[nH]c2ccccc12)C(=O)N[C@@H](CO)C(=O)N[C@@H](CCC(=O)O)C(=O)N[C@@H](C)C(=O)N[C@@H](CCSC)C(=O)N[C@@H](CCSC)C(=O)O)[C@@H](C)CC

- IC50 [2]: 67 nM
- IC50 [3]: 156 nM
- Kd [1]: 12 nM
- IC50 [5]: 136 nM
- IC50 [6]: 117 nM
- IC50 [7]: 76 nM
- IC50 [8]: 94 nM
Structure (SMILES): CC[C@H](C)[C@H](NC(=O)[C@@H](N)CCCNC(=N)N)C(=O)N[C@@H](CC(N)=O)C(=O)N[C@@H](CC(N)=O)C(=O)N[C@H](C(=O)N1C[C@@H](n2cc(-c3ccc(C)cc3)nn2)C[C@H]1C(=O)N[C@@H](Cc1c[nH]c2ccccc12)C(=O)N[C@@H](CO)C(=O)N[C@@H](CCC(=O)O)C(=O)N[C@@H](C)C(=O)N[C@@H](CCSC)C(=O)N[C@@H](CCSC)C(=O)O)[C@@H](C)CC
- Activity [4]: Non-toxic
